# Source: PMC9245008 (ACS chemical biology, 2022)
# Key:
# [1] = Bioavailability in adult CD-1 mice; format: in vivo
# CAMKKβ−1 = CAMKKβ−1 (Homo sapiens, UniProt Q96RR4); experiment: Dose–response of top 10 kinase hits; format: biochemical; details: read-out: IC50 CAMKKβ−1, n = 2
# [2] = system: IL-1β expression in THP-1 cells; experiment: Cytokine dose–response curves in THP-1 cells; format: cell-based, human; details: read-out: IC50 IL-1β expression; LPS-stimulated THP-1, 24 h
# How it was run: (§1)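 THP-1 cells differentiated with PMA (100 nM) for up to 72 h, then rested 24 h in PMA-free RPMI. Pretreated with test compound (3.2 nM–32 μM) or DMSO vehicle, then stimulated with LPS (10 ng/mL). After 24 h, TNF, IL-6 and IL-1β in supernatant measured by Luminex and expressed as percent of vehicle control; n = 3.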
# NUAK = biological target: T1, NUAK (Homo sapiens, UniProt O60285); experiment: Dose–response of top 10 kinase hits; format: biochemical; details: read-out: IC50 NUAK, n = 2
# T1 sequence (O60285 1-661): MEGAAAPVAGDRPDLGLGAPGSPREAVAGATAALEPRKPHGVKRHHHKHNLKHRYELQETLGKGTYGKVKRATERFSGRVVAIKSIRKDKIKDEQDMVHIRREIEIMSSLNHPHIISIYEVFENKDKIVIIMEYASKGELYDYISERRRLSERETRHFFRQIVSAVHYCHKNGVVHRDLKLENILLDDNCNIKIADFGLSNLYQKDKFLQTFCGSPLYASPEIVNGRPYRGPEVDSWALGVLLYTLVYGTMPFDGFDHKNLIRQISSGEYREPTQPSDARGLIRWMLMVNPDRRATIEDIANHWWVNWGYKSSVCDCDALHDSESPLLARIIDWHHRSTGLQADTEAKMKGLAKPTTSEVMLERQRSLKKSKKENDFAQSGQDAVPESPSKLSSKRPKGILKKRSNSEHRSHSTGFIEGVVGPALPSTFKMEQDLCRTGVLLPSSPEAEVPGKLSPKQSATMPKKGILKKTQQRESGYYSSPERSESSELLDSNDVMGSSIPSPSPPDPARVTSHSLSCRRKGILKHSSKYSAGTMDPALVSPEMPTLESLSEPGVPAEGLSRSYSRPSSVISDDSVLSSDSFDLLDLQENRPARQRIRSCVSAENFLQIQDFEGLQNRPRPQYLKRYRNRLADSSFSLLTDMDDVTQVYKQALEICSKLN
# IRAK1 = IRAK1 (Homo sapiens, UniProt P51617); experiment: MRC Dundee kinase panel screen at 10 μM; format: biochemical
# [3] = system: IL-6 expression in THP-1 cells; experiment: Cytokine dose–response curves in THP-1 cells; format: cell-based, human; details: read-out: IC50 IL-6 expression; LPS-stimulated THP-1, 24 h
# How it was run: as §1
# MAP4K5 [4] = biological target: T2, MAP4K5 (Homo sapiens, UniProt Q9Y4K4); experiment: MRC Dundee kinase panel screen at 10 μM; format: biochemical
# CIA mouse model = CIA mouse model of inflammatory arthritis; format: in vivo, DBA/1 mice
# How it was run: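 Type II collagen emulsified 1:1 with Freund's complete adjuvant; mice anaesthetised with isoflurane and given intradermal tail-base injections (400 μg collagen total) on days 0 and 21, then randomised by body weight on day 21.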
# GCK = biological target: T3, GCK (Homo sapiens, UniProt Q12851); experiment: Dose–response of top 10 kinase hits; format: biochemical
# T3 sequence (Q12851 1-820): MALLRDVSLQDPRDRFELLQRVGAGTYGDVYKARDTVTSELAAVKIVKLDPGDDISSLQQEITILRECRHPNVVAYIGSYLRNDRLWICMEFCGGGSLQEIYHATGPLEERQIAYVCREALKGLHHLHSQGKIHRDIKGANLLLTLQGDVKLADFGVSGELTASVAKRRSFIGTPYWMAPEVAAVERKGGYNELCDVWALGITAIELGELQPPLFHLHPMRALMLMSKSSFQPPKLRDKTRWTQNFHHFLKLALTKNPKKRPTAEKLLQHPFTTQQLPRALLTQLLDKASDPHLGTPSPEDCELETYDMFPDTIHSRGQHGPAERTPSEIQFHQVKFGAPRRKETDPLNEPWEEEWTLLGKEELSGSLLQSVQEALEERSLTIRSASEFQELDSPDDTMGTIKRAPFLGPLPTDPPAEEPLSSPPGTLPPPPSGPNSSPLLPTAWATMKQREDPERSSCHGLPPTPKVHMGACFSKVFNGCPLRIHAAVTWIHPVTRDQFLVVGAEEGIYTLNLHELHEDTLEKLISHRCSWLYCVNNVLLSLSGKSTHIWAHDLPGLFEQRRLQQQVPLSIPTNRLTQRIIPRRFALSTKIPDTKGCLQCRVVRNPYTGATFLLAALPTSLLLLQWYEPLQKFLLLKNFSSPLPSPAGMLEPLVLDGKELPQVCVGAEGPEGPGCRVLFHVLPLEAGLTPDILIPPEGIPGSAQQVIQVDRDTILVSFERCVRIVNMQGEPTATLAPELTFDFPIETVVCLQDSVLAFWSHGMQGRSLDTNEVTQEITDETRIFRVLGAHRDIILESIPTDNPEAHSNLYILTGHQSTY
# MLK1 = MLK1 (Homo sapiens, UniProt P80192); experiment: Dose–response of top 10 kinase hits; format: biochemical; details: read-out: IC50 MLK1, n = 2
# MAP4K5 [5] = biological target: T2, MAP4K5; experiment: Dose–response of top 10 kinase hits; format: biochemical; details: read-out: IC50 MAP4K5, n = 2
# [6] = oral administration, normal mice
# [7] = 50 mg/kg IP, all joints (paws and knees), vs vehicle
# T2 sequence (Q9Y4K4 whole entry): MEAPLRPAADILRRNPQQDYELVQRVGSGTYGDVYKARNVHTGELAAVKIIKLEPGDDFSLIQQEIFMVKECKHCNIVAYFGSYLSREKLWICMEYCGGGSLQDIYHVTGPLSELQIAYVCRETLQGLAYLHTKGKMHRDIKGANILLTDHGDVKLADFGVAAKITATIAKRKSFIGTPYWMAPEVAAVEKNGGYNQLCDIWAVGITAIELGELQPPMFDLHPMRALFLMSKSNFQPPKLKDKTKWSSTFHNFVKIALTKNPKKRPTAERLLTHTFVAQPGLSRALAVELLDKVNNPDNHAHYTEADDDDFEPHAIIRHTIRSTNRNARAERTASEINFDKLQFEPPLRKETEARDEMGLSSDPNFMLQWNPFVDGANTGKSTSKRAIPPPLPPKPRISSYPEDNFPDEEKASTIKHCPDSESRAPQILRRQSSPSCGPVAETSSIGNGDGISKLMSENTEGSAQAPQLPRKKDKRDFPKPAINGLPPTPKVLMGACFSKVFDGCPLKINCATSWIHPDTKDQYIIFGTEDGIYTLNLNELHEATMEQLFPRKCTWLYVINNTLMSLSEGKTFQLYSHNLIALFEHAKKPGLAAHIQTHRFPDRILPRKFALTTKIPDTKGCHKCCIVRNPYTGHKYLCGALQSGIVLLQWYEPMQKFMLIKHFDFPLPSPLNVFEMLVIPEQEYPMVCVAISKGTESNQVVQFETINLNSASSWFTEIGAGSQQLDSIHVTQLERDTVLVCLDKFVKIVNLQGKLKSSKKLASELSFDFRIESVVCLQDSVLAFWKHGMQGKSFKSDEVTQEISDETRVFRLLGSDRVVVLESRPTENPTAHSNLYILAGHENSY
# MLK1, sequence (P80192 whole entry): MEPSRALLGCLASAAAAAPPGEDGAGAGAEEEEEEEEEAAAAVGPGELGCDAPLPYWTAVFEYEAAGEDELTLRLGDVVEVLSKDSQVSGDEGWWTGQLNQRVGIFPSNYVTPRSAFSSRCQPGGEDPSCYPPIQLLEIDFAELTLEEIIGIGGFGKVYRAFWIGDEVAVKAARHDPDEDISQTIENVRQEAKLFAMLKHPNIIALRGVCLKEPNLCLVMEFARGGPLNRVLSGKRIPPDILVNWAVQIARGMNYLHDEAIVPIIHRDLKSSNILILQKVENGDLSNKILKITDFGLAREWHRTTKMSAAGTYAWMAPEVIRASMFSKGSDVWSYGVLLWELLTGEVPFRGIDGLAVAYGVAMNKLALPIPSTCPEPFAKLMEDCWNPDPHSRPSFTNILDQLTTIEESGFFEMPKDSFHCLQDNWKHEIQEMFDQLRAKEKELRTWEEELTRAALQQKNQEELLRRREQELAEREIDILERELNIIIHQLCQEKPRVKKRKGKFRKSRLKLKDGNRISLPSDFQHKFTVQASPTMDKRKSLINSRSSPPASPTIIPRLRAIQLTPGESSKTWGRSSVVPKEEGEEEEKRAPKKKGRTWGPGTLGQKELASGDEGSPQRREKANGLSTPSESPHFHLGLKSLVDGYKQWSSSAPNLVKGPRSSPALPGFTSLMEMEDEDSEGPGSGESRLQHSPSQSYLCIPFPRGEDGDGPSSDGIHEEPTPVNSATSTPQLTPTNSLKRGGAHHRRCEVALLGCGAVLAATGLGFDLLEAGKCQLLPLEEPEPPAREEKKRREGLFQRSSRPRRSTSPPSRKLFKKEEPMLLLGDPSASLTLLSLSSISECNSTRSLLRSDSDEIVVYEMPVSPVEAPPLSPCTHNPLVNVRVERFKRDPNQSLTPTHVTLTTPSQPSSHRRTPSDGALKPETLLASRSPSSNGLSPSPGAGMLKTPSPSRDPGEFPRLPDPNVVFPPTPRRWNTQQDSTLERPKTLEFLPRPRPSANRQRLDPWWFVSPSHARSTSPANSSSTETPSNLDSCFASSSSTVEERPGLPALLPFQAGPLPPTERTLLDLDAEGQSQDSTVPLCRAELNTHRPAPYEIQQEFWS
# CAMKKβ−1, sequence (Q96RR4 whole entry): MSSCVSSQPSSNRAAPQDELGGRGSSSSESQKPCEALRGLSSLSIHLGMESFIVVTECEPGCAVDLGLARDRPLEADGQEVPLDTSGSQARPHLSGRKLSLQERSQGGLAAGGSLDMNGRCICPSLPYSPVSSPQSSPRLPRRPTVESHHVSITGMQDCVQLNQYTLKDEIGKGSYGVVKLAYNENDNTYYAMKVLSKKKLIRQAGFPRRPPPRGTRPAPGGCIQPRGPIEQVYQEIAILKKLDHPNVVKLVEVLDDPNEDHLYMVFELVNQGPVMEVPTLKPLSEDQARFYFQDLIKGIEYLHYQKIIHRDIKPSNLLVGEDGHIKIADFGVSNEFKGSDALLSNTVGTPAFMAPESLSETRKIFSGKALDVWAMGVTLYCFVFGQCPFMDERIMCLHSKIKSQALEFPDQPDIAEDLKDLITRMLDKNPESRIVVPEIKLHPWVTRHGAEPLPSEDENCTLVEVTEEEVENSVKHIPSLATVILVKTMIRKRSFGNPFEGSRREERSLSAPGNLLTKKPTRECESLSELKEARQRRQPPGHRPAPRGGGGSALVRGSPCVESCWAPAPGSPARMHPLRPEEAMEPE
# IRAK1, sequence (P51617 whole entry): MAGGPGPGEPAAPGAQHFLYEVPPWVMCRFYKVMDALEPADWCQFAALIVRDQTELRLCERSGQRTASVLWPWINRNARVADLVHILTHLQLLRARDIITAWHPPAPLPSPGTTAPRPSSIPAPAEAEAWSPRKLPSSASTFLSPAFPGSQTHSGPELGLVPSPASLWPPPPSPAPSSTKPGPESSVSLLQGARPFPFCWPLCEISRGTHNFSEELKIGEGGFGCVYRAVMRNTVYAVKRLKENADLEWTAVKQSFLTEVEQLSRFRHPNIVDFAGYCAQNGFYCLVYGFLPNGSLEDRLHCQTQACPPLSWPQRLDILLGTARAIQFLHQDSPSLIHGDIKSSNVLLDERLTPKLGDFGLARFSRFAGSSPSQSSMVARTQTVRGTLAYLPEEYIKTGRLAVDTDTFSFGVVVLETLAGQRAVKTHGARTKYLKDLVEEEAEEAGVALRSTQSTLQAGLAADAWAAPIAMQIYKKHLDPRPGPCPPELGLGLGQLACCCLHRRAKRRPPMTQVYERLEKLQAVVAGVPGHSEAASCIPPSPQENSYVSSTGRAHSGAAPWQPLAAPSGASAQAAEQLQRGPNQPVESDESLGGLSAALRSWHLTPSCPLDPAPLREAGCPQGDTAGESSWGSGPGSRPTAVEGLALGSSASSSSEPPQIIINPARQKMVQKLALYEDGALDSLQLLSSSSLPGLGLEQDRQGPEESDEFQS
structure (smiles),measurement,setting,value
CCCn1c(NC(=O)c2cccc(C(N)=O)c2)nc2ccc(CN3CCCCC3)cc21 [HS-276],AUC0-last,"[1]; mouse, IV, 30 mg/kg",7960.0 ng·h/mL
same,Cmax,"[1]; mouse, IV, 30 mg/kg","11,162 ng/ml"
same,Tmax,"[1]; mouse, IV, 30 mg/kg",0.08 h
same,half-life,"[1]; mouse, IV, 30 mg/kg",1.24 h
same,%F,"[1]; mouse, PO, 30 mg/kg",98.1%
same,AUC0-last,"[1]; mouse, PO, 30 mg/kg",7812 ng·h/mL
same,Cmax,"[1]; mouse, PO, 30 mg/kg",3682 ng/mL
same,Tmax,"[1]; mouse, PO, 30 mg/kg",1 h
same,half-life,"[1]; mouse, PO, 30 mg/kg",1.41 h
same,bioavailability,[1]; [6],> 95%
same,plasma levels,[1]; [6],μM plasma levels
same,IC50,CAMKKβ−1,1280 nM
same,IC50,[2],234 nM
same,IC50,NUAK,270 nM
same,enzymatic activity,IRAK1,< 15%
same,IC50,[3],201 nM
same,enzymatic activity,MAP4K5 [4],< 15%
same,reduction of arthritic clinical score,CIA mouse model; 10 mg/kg QD PO,18%
same,reduction of disease clinical score,CIA mouse model; 25 mg/kg IP,36%
same,reduction of arthritic clinical score,CIA mouse model; 30 mg/kg QD PO,35%
same,disease onset,CIA mouse model; 50 mg/kg IP,significantly delayed disease onset
same,reduction of mean clinical score,CIA mouse model; 50 mg/kg IP,85%
same,reduction of bone resorption score,CIA mouse model; [7],87%
same,reduction of cartilage damage score,CIA mouse model; [7],76%
same,reduction of inflammation score,CIA mouse model; [7],62%
same,reduction of pannus score,CIA mouse model; [7],86%
same,reduction of periosteal bone formation score,CIA mouse model; [7],93%
same,clinical arthritis scores,"CIA mouse model; 50 mg/kg, days 26 through 36, vs disease control",significantly reduced
same,reduction of AUC of clinical arthritis scores,"CIA mouse model; 50 mg/kg, vs disease control mice",85%
same,disease onset,"CIA mouse model; 10 and 30 mg/kg QD PO and 25 mg/kg IP, vs vehicle",did not significantly delay disease onset
same,disease incidence,"CIA mouse model; day 36, 50 mg/kg IP, vehicle 92%",75%
same,TAK1 more potently inhibited than GCK,GCK; from dose–response IC50 values,4.1 fold
same,IC50,"GCK; read-out: IC50 GCK, dose–response, n = 2",33 nM
same,IC50,MLK1,5580 nM
same,IC50,MAP4K5 [5],124 nM
